From ChEMBL document CHEMBL1139220, “Structure-activity relationship study of prion inhibition by 2-aminopyridine-3,5-dicarbonitrile-based compounds: parallel synthesis, bioactivity, and in vitro pharmacokinetics” (J Med Chem, 2007) come the findings set out here.

Molecules are shown by their SMILES. In brackets after ≈: the same amount, converted by molar mass. Activity calls are given as the source filed them. The calls are words filed in the database; no cut-off is given here. Some results are limits rather than exact numbers.

The nature of data set [1]: Solubility in phosphate buffer at pH 6.5 at 500 uM. It is filed as physicochemical.
Data set [2] deals with ScN2a. The data set can be described thus: Reduction of PrPSC accumulation in ScN2a cells. Particulars: Mus musculus. It is filed as functional, cell-based. In short, it runs like this: (§1)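 Scrapie-infected mouse neuroblastoma ScN2a cells, seeded at about 40 000 cells/well, were exposed to compound for 5 days at 37 °C; concentrations up to 25 µM, final DMSO ≤0.25%. Viability was read first with calcein-AM (ex/em 492/525 nm). The same wells were then lysed, Benzonase-treated, digested with proteinase K (1 h, 37 °C), PTA-precipitated and assayed for PrP 27-30 by direct ELISA (D18 antibody, AP/pNPP). Triplicate, three independent experiments.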

In data set [3] the test system is ScN2a. Nature of the data set: Cytotoxicity against ScN2a cells. It is filed as functional. Particulars: Mus musculus, read-out: LD50 (the source's name). In short, it runs like this:
as §1

In data set [4] the test system is ScN2a. The data set can be described thus: Reduction of PrPSC accumulation in ScN2a cells upto 25 uM. It is filed as functional, cell-based. Particulars: Mus musculus. In short, it runs like this: as §1
Data set [5] addresses Adenosine receptor A2a (Homo sapiens) (UniProt P29274). Nature of the data set: Inhibition of human adenosine A2a receptor at 5 uM relative to NECA. In short, it runs like this:
(§2)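 Human adenosine receptor subtypes hA1, hA2a and hA3 were tested with compound at 5 µM. Inhibition is expressed relative to a selective reference also used at 5 µM, taken as 100%: DPCPX for hA1, NECA for hA2a, IB-MECA for hA3.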

Data set [6] concerns the target T1, Adenosine receptor A3 (Homo sapiens) (UniProt P0DMS8).
T1 sequence (whole entry): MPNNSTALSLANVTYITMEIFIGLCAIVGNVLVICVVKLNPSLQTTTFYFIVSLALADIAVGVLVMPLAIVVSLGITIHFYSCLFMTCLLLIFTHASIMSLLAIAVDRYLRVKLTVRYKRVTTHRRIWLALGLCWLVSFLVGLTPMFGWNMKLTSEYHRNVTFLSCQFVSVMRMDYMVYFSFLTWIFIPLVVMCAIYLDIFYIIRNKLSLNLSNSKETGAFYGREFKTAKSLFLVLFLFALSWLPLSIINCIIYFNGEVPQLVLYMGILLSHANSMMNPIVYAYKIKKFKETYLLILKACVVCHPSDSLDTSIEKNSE
The data set can be described thus: Inhibition of human adenosine A3 receptor ar 5 uM realtive to IB-MECA. In outline:
as §2

In another data set the target is T2, Adenosine receptor A1 (Homo sapiens, UniProt P30542).
T2 sequence (P30542 whole entry): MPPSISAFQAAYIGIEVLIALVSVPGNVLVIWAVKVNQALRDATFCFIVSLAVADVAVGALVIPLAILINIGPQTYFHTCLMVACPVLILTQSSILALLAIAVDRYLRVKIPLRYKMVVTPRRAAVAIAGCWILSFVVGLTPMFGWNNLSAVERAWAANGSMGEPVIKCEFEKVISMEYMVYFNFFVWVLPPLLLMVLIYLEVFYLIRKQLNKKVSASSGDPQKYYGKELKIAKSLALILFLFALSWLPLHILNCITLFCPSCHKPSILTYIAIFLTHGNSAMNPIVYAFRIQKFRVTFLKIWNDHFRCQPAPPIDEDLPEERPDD
Nature of the data set: Inhibitory constant aganist human adenosine A1 receptor.

Data set [7] deals with T3, Adenosine receptor A1 (Homo sapiens) (UniProt P30542).
T3 sequence (whole entry): T2 sequence (P30542 whole entry)
Nature of the data set: Inhibition of human adenosine A1 receptor at 5 uM relative to DPCPX. In outline: as §2

Adenosine receptor A2a (Homo sapiens), sequence (P29274 whole entry): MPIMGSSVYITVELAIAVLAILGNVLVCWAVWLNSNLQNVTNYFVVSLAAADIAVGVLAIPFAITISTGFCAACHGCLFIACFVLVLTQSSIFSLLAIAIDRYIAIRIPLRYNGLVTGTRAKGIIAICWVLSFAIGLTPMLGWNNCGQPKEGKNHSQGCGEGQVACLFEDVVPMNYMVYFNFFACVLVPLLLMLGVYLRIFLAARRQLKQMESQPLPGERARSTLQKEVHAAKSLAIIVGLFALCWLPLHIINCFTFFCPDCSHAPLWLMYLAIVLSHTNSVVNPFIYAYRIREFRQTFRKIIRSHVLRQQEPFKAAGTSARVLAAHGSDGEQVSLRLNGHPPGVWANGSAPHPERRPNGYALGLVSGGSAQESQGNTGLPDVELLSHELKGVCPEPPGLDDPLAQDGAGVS

In turn, `N#Cc1c(N)nc(SCCN2CCCCC2)c(C#N)c1-c1ccco1` had a solubility at 500 µM in data set [1] above 400 µM. Besides, the EC50 with ScN2a [2] worked out at 8.1 µM. In addition, the CC50 in the data set with ScN2a [3] is above 25 µM.

`CN(Cc1cnc2nc(N)nc(N)c2n1)c1ccc(C(=O)N[C@@H](CCC(=O)O)C(=O)O)cc1` [METHOTREXATE]: in data set [1], the solubility at 500 µM is above 400 µM.

For the compound `CCCCN(CCCC)CCSc1nc(N)c(C#N)c(-c2ccco2)c1C#N`, in the data set with ScN2a [4], the result was inactive. Besides, in the data set on ScN2a [3], the CC50 was above 25 µM.

With `N#Cc1c(N)nc2sc(C(=O)c3ccccc3[N+](=O)[O-])c(N)c2c1-c1ccco1`, in the data set on ScN2a [2], the EC50 was 10.9 µM. Further, the CC50 with ScN2a [3] is above 25 µM.

Consider `CCN(CC)CCSc1nc(N)c(C#N)c(-c2cccc(Br)c2)c1C#N`, for which the EC50 in the data set with ScN2a [2] worked out at 4.3 µM. For the same compound, the CC50 with ScN2a [3] was above 25 µM.

`CN(C)CCCN1c2ccccc2Sc2ccc(Cl)cc21` [CHLORPROMAZINE] displayed a solubility at 500 µM in data set [1] above 400 µM.

On to `COc1ccc(-c2c(C#N)c(N)nc(SCc3ncc[nH]3)c2C#N)cc1`, for which the concentration giving a half-maximal response (EC50) in the data set on ScN2a [2] is above 25 µM.

Consider `CN(C)CCCSc1nc(N)c(C#N)c(-c2ccco2)c1C#N`, for which, in data set [1], the solubility at 500 µM is above 400 µM. Moreover, in the data set with ScN2a [2], a half-maximal effect (EC50) was put at 10.2 µM. Also, the CC50 with ScN2a [3] was above 25 µM.

As for `CN(CCSc1nc(N)c(C#N)c(-c2ccco2)c1C#N)Cc1ccccc1`, the outcome with ScN2a [4] was inactive. Besides, the CC50 in the data set on ScN2a [3] is above 25 µM.

Turning to `CCN(CC)CCCC(C)Nc1c2ccc(Cl)cc2nc2ccc(OC)cc12` (stereo not drawn) [QUINACRINE], the EC50 in the data set on ScN2a [2] came to 0.8 µM. Also, the CC50 with ScN2a [3] worked out at 7.8 µM.

`CCN(CC)CCSc1nc(N)c(C#N)c(-c2cccc(Cl)c2Cl)c1C#N`: the solubility at 500 µM in data set [1] was 200 µM (≈ 84.1 µg/mL). The EC50 with ScN2a [2] turned out to be 4.5 µM. Besides, in the data set with ScN2a [3], the CC50 was above 25 µM.

Regarding `N#Cc1c(N)nc(SCC(N)=O)c(C#N)c1-c1ccco1`, the result in the data set on ScN2a [4] was inactive. For the same compound, the CC50 in the data set with ScN2a [3] is above 25 µM.

Regarding `CN(C)CCSc1nc(N)c(C#N)c(-c2ccco2)c1C#N`, in the data set with ScN2a [2], the 50% effective concentration (EC50) stood at 13.9 µM. In the data set with ScN2a [3], the CC50 was above 25 µM.

`N#Cc1c(N)nc(Sc2ccccc2N)c(C#N)c1-c1ccco1` gave an EC50 in the data set on ScN2a [2] of 80 µM. Also, the CC50 in the data set on ScN2a [3] is above 80 µM.

`CNC(=O)[C@H]1O[C@@H](n2cnc3c(NCc4cccc(I)c4)ncnc32)[C@H](O)[C@@H]1O` [IB-MECA] displayed a 50% effective concentration (EC50) with ScN2a [2] above 25 µM.

`CCN(CC)CCSc1nc(N)c(C#N)c(-c2ccc(Cl)c(Cl)c2)c1C#N`: the concentration in solution in data set [1] (solubility at 500 µM) came to 200 µM (≈ 84.1 µg/mL). The compound further registered an EC50 with ScN2a [2] of 7.2 µM. The CC50 in the data set with ScN2a [3] is above 25 µM.

In data set [1], `N#Cc1c(N)nc(SCCN2CCCC2)c(C#N)c1-c1ccco1` registered a solubility at 500 µM of 200 µM (≈ 67.9 µg/mL). A half-maximal response with ScN2a [2] (EC50) required 10.6 µM. For the same compound, the CC50 with ScN2a [3] is above 25 µM.

Compound `CCN(CC)CCSc1nc(N)c(C#N)c(-c2cccc(Cl)c2)c1C#N` came in with an EC50 in the data set with ScN2a [2] of 5.3 µM. For the same compound, in the data set with ScN2a [3], the CC50 is above 25 µM.

As to `CCN(CC)CCSc1nc(N)c(C#N)c(-c2ccc(Cl)cc2)c1C#N`, the solubility at 500 µM in data set [1] was found to be 200 µM (≈ 77.2 µg/mL). The same compound yielded a concentration for a half-maximal effect (EC50) in the data set on ScN2a [2] of 7.5 µM. In addition, the CC50 in the data set on ScN2a [3] was above 25 µM.

`N#Cc1c(N)nc(SCc2ncc[nH]2)c(C#N)c1-c1ccccc1`: the EC50 with ScN2a [2] was above 25 µM.

Consider `N#Cc1c(N)nc(SCCN2CCOCC2)c(C#N)c1-c1ccco1`, for which, in the data set with ScN2a [4], the outcome was inactive. For the same compound, the CC50 in the data set with ScN2a [3] was above 25 µM.

For the compound `CCN(CC)CCSc1nc(N)c(C#N)c(-c2ccccc2Cl)c1C#N`, the inhibition in data set [5] was 62%; in data set [6], 77%; in data set [7], 95%. Also, the solubility at 500 µM in data set [1] was above 400 µM. The EC50 in the data set with ScN2a [2] came out at 5.5 µM. For the same compound, at Adenosine receptor A1, the Ki came out at 0.59 µM. The CC50 in the data set on ScN2a [3] is above 25 µM.

Take `N#Cc1c(N)nc(SCc2ccccc2)c(C#N)c1-c1cccs1`: the result in the data set on ScN2a [4] was inactive. In addition, in the data set on ScN2a [3], the CC50 was above 25 µM.

Take `CCN(CC)CCSc1nc(N)c(C#N)c(-c2cc(Cl)cc(Cl)c2)c1C#N`: the EC50 in the data set with ScN2a [2] stood at 2.2 µM. The CC50 with ScN2a [3] is above 25 µM.

With `N#Cc1c(N)nc(SCCCN)c(C#N)c1-c1ccco1`, in the data set with ScN2a [4], the result was inactive. For the same compound, in the data set with ScN2a [3], the CC50 is above 25 µM.

`CCN(CC)CCSc1nc(N)c(C#N)c(-c2ccc(Br)cc2)c1C#N` registered a solubility at 500 µM in data set [1] of 200 µM (≈ 86.1 µg/mL). The same compound showed an EC50 with ScN2a [2] of 6.1 µM. Besides, in the data set on ScN2a [3], the CC50 is above 25 µM.

The compound `CCCn1c(=O)c2[nH]c(C3CCCC3)nc2n(CCC)c1=O` [1,3-DIPROPYL-8-CYCLOPENTYLXANTHINE [DPCPX]] came in with an EC50 with ScN2a [2] above 25 µM.

As to `N#Cc1c(N)nc(SCCCN2CCCCC2)c(C#N)c1-c1ccco1`, the solubility at 500 µM in data set [1] was above 400 µM. This compound returned an EC50 in the data set with ScN2a [2] of 6 µM. Further, the CC50 with ScN2a [3] was above 25 µM.

As for `CCN(CC)CCSc1nc(N)c(C#N)c(-c2ccco2)c1C#N`, in data set [1], the solubility at 500 µM is above 400 µM. This compound also yielded an EC50 with ScN2a [2] of 8.8 µM. For the same compound, in the data set with ScN2a [3], the CC50 is above 25 µM.

In turn, `CC(C)N(CCSc1nc(N)c(C#N)c(-c2ccco2)c1C#N)C(C)C` had an EC50 with ScN2a [2] of 13.4 µM. For the same compound, the CC50 in the data set with ScN2a [3] was above 25 µM.
